# Reference: ChEMBL document CHEMBL3588770, “Novel spirohydantoin derivative as a potent multireceptor-active antipsychotic and antidepressant agent” (Bioorg Med Chem, 2015)
# Activity calls are given as the source filed them. The rule behind the calls is not given here.
# Columns and labels:
# [1] = target: T1, 5-hydroxytryptamine receptor 1A (Rattus norvegicus, UniProt P19327); experiment: Displacement of [3H]-8-OH-DPAT from 5-HT1A receptor in rat hippocampal membrane by liquid scintillation analysis; assay type: cell membranes, Hippocampus
# T1 sequence (P19327 whole entry): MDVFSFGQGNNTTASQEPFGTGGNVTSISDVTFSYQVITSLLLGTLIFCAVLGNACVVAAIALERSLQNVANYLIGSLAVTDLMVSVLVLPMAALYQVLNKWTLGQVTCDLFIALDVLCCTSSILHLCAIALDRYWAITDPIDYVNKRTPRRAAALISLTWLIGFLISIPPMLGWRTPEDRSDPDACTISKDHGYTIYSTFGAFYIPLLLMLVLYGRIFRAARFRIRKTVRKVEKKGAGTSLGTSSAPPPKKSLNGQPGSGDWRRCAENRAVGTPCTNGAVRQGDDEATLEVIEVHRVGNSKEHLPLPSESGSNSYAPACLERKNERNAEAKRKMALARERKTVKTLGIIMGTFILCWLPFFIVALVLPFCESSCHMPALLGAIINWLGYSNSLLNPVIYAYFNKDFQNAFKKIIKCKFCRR
# Outline: (§1)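 Native rat membranes were used: hippocampus with [3H]-8-OH-DPAT (170 Ci/mmol) and 5-HT for non-specific binding; cortex with [3H]-ketanserin (88.0 Ci/mmol) and methysergide; hypothalamus with [3H]-5-CT (34.5 Ci/mmol) and 5-HT. Compounds were tested in triplicate at 7–8 concentrations (10⁻¹¹–10⁻⁴ M). Read-out was liquid scintillation counting. Ki came from nonlinear regression with Cheng-Prusoff, as the mean of at least two experiments.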
# [2] = target: 5-hydroxytryptamine receptor 7 (Rattus norvegicus, UniProt P32305); experiment: Displacement of [3H]-5-CT from 5-HT7 receptor in rat hypothalamic membrane by liquid scintillation analysis; assay type: cell membranes; outline: as §1
# Sequence of 5-hydroxytryptamine receptor 7 (P32305 whole entry): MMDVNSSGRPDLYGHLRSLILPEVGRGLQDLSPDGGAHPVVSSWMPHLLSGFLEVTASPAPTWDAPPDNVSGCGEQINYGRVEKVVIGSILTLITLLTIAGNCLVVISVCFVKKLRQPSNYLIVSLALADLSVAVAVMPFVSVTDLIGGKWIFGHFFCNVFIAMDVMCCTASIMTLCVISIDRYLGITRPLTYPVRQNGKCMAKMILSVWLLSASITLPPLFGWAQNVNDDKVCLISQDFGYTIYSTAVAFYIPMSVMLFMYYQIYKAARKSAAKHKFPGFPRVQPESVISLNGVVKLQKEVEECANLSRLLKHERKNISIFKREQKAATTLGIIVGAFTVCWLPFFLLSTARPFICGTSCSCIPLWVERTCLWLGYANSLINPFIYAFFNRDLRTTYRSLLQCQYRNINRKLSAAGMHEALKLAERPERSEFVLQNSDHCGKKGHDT
# [3] = target: 5-hydroxytryptamine receptor 2A (Rattus norvegicus, UniProt P14842); experiment: Displacement of [3H]ketanserin from 5-HT2A receptor in rat cortical membrane by liquid scintillation analysis; assay type: cell membranes; outline: as §1
# Sequence of 5-hydroxytryptamine receptor 2A (P14842 whole entry): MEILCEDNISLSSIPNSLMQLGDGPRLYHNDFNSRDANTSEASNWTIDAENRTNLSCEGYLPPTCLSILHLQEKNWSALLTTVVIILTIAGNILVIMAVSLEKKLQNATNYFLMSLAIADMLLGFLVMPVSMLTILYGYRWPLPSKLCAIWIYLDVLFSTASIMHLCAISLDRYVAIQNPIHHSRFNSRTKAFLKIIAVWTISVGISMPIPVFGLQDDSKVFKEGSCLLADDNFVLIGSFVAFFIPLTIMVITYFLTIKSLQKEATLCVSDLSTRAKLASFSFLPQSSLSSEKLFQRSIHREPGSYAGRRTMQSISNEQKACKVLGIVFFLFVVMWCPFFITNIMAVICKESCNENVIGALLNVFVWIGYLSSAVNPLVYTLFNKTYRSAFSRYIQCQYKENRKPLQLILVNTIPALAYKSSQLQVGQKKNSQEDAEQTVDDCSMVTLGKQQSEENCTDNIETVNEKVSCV
# Mus musculus [4] = experiment: Anti-depressant like activity in Swiss albino mouse assessed as shortening of immobility time at 0.01 to 0.1 mg/kg, ip by forced swim test; assay type: functional, organism-based
# Mus musculus [5] = experiment: Toxicity in ip dosed CD-1 mouse assessed as minimum dose required for induction of catalepsy by bar test; assay type: organism-based; settings: in vivo
# Outline: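 Male CD-1 mice, 10 per group, given compound i.p. (1% Tween 80 suspension). Forelimbs were placed on a horizontal rod 4 cm high at 30, 60 and 120 min. Catalepsy was scored up to 3 (≥60 s on bar). Minimum cataleptogenic dose is the lowest dose giving a mean score ≥1 at any of those times.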
# Mus musculus [6] = experiment: Toxicity in ip dosed spontaneous locomotor activity CD-1 mouse model assessed as dose required to cause sedation; assay type: organism-based; settings: in vivo
# Outline: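 CD-1 mice, 8-10 per dose, with compound given i.p. in 1% Tween 80 suspension 60 min before testing. After 30 min habituation in individual cages, ambulation (channel crossings) was counted over 1 h, recorded every 5 min. Mean ± SEM, one-way ANOVA with Bonferroni test.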
# Mus musculus [7] = experiment: Antianxiety-like activity in Swiss albino mouse assessed as number of punished crossings at 0.06 to 0.5 mg/kg, ip by four-plate test; assay type: functional, organism-based
# Outline: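 Four-plate test in male Swiss albino mice, 8-10 per dose, dosed i.p. in Tween 80 vehicle. After 15-s habituation, a 0.8 mA, 0.5 s foot shock was given at each plate crossing, with a 3 s shock-free interval. Punished crossings were counted over a 1-min session.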
# Mus musculus [8] = experiment: Antipsychotic activity in ip dosed CD-1 mouse assessed as inhibition of D-amphetamine-induced hyperlocomotor activity; assay type: functional, organism-based
# Outline: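 Male CD-1 mice, 8-10 per dose. d-Amphetamine was given s.c. 30 min pretest; test compound i.p. 60 min pretest in 1% Tween 80. After 30 min habituation in the activity monitor, ambulation crossings were counted for 1 h, recorded every 5 min.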
# D(2) dopamine receptor = D(2) dopamine receptor (Rattus norvegicus, UniProt P61169); experiment: Displacement of [3H]spiperone from D2 receptor in rat striatum by liquid scintillation counting analysis
# Sequence of D(2) dopamine receptor (P61169 whole entry): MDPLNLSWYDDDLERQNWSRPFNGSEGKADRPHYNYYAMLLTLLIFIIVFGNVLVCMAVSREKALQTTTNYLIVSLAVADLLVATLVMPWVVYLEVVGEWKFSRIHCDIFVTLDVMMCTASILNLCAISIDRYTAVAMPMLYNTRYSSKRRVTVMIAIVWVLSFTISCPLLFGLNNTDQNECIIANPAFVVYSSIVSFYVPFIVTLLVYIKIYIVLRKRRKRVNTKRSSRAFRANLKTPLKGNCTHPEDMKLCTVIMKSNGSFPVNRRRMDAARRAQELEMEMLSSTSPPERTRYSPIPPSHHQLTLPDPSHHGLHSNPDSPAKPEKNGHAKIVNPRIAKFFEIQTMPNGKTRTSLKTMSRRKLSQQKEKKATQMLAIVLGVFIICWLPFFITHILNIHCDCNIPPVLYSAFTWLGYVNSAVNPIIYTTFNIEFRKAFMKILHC
# Outline: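 Rat striatal membranes with [3H]-spiperone. Compounds were tested in triplicate at 7–8 concentrations (10⁻¹¹–10⁻⁴). Ki values were calculated.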
SMILES,Ki [1] [nM],Ki [2] [nM],Ki [3] [nM],Ki (D(2) dopamine receptor) [nM],inhibition (Mus musculus [4]),Activity (Mus musculus [5]) [mg/kg],Activity (Mus musculus [6]) [mg/kg],Activity (Mus musculus [7]),inhibition (Mus musculus [8])
O=C1NC2(CCc3ccccc32)C(=O)N1CCCCN1CCN(c2ccccc2)CC1 (centres undefined),75,93,111,,,,,,
O=C1CCc2ccc(OCCCCN3CCN(c4cccc(Cl)c4Cl)CC3)cc2N1 [ARIPIPRAZOLE],,,,,inactive,1,1,inactive,Dose-dependent effect
O=C1NC2(CCCc3ccccc32)C(=O)N1CCCCN1CCN(c2cccc(C(F)(F)F)c2)CC1 (centres undefined),5.3,117,157,608,,,,,
O=C1NC2(CCC(c3ccccc3)CC2)C(=O)N1CCCCN1CCN(c2cccc(C(F)(F)F)c2)CC1 (centres undefined),22,379,122,> 10000,,,,,
O=C1NC2(CCC(c3ccccc3)CC2)C(=O)N1CCCCN1CCN(c2ccccc2)CC1 (centres undefined),35,515,48,,,,,,
O=C1NC2(CCc3ccccc32)C(=O)N1CCCCN1CCN(c2cccc(C(F)(F)F)c2)CC1 (centres undefined),6,67,87,412,,,,,

# The remaining compounds from weak to strong by Ki [1], led by results:
Ki [1] [nM],Ki [2] [nM],Ki [3] [nM],Ki (D(2) dopamine receptor) [nM],SMILES,inhibition (Mus musculus [4]),Activity (Mus musculus [5]) [mg/kg],Activity (Mus musculus [6]) [mg/kg],Activity (Mus musculus [7]),inhibition (Mus musculus [8])
306,1500,414,,O=C1NC2(CCCCC2c2ccccc2)C(=O)N1CCCCN1CCN(c2ccccc2)CC1 (centres undefined),,,,,
113,43,171,,O=C1NC2(CCCCC2c2ccccc2)C(=O)N1CCCCN1CCN(c2cccc(Cl)c2)CC1 (centres undefined),,,,,
42,63,498,,COc1ccccc1N1CCN(CCCCN2C(=O)NC3(CCCCC3c3ccccc3)C2=O)CC1 (centres undefined),,,,,
30,768,38,> 10000,O=C1NC2(CCC(c3ccccc3)CC2)C(=O)N1CCCCN1CCN(c2cccc(Cl)c2)CC1 (centres undefined),,,,,
13,116,77,743,O=C1NC2(CCCc3ccccc32)C(=O)N1CCCCN1CCN(c2ccccc2)CC1 (centres undefined),,,,,
3,130,75,79,COc1ccccc1N1CCN(CCCCN2C(=O)NC3(CCC(c4ccccc4)CC3)C2=O)CC1 (centres undefined),,,,,
